Results as given in ChEMBL document CHEMBL4765449, “Synthesis, biological evaluation and toxicity of novel tetrandrine analogues” (Eur J Med Chem, 2020).
Activity calls are given as the source filed them. The calls are words filed in the database; no cut-off is given here.

Columns and labels:
HepaRG [1] = assay: Cytotoxicity against human HepaRG cells assessed as reduction in cell viability at 10 uM measured after 24 hrs by Celltiter-blue cell viability assay; assay type: cell-based
Procedure, shortened: (§1)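 Differentiated HepaRG cells (Maintenance/Metabolism medium) exposed 24 h to 10 or 20 μM compound; viability by CellTiter-Blue, normalized to vehicle control. Means ± SEM of three independent experiments.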

HepaRG [2] = assay: Cytotoxicity against human HepaRG cells assessed as reduction in cell viability at 20 uM measured after 24 hrs by Celltiter-blue cell viability assay; assay type: cell-based; procedure, shortened: as §1
CCRF-CEM [3] = assay: Antiproliferative activity against vincristine-resistant human CEM cells assessed as reduction in cell viability measured after 48 hrs by Celltiter-blue cell viability assay; assay type: functional, cell-based
Procedure, shortened: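 VCR-R CEM cells (RPMI 1640, 10% FCS), 0.02 × 10^6 per well, rested 4 h (metabolic activity at this point taken as zero value), then exposed to compounds for 48 h; CellTiter-Blue added 2 h before end, fluorescence at 590 nm. IC50 by nonlinear regression; single-concentration proliferation read at 10 μM.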

HepG2 [4] = assay: Cytotoxicity against human HepG2 cells overexpressing EGFP-CYP3A4 assessed as reduction in cell viability at 15 uM measured after 24 hrs by propidium iodide staining based flow cytometry; assay type: functional
Procedure, shortened: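 HepG2 stably transfected (G418 0.5 mg/mL, four weeks; plasmid confirmed by PCR) with pcDNA3-CYP3A4-EGFP or empty vector, 0.1 × 10^6 per well, adhered overnight; 15 μM compound 24 h. Propidium iodide staining and flow cytometry; specific cell death relative to control. Three independent experiments.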

CEM [5] = assay: Inhibition of P-gp in vincristine-resistant human CEM cells at 0.1 to 1 uM using calcein-AM as substrate preincubated for 30 mins followed by compound washout and subsequent substrate addition measured after 60 mins by flow cytometric analysis; assay type: cell-based; conditions: dose 0.1-1 µM
CCRF-CEM [6] = assay: Effect on P-gp expression in vincristine-resistant human CEM cells at 1 uM measured after 1.5 hrs by immunostaining based flow cytometry; assay type: functional, cell-based
Procedure, shortened: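 VCR-R CEM, 2 × 10^4 cells, 1 μM compound 1.5 h at 37 °C; washed in ice-cold 1% BSA/PBS, stained 30 min at 4 °C in dark with FITC anti-human P-gp, isotype control for background; flow cytometry, gMFI normalized to DMSO. Three independent experiments.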

CEM [7] = assay: Inhibition of P-gp in vincristine-resistant human CEM cells assessed as potentiation of vincristine-induced apoptosis 1 uM measured after 48 hrs by propidium iodide staining based flow cytometry; assay type: cell-based
Procedure, shortened: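 VCR-R CEM, 0.125 × 10^6 per well, rested 4 h, then incubated 48 h with increasing vincristine with or without 1 μM compound; apoptosis by propidium iodide staining and flow cytometry. Three independent experiments.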

CEM [8] = assay: Effect on AKT phosphorylation at Ser473 residue in vincristine-resistant human CEM cells at 5 uM measured after 24 hrs by Western blot analysis; assay type: cell-based
Procedure, shortened: (§2)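 VCR-R CEM cells, 2 × 10^6 per well, seeded 4 h before 5 μM compound or DMSO for 24 h; RIPA lysis, SDS-PAGE, PVDF blotting, chemiluminescence. Probed for p-Akt (Ser473), total Akt, PARP, Bcl-xL, Mcl-1; stain-free total protein as loading control.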

CCRF-CEM [9] = assay: Effect on Bcl-XL expression in vincristine-resistant human CEM cells at 5 uM measured after 24 hrs by Western blot analysis; assay type: functional, cell-based; procedure, shortened: as §2
CCRF-CEM [10] = assay: Effect on MCL1 expression in vincristine-resistant human CEM cells at 5 uM measured after 24 hrs by Western blot analysis; assay type: functional, cell-based; procedure, shortened: as §2
CCRF-CEM [11] = assay: Induction of mitochondrial membrane disruption in vincristine-resistant human CEM cells at 5 uM measured after 24 hrs by JC-1 dye based flow cytometric analysis; assay type: functional, cell-based
Procedure, shortened: (§3)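 Cells (HepG2 adhered overnight; VCR-R CEM seeded 4 h before) treated with DMSO or 5 μM for 24 h; JC-1 (1 μg/mL) 1 h before harvest, PBS wash, flow cytometry; green shift read as loss of ΔΨm. CCCP (100 μM, 1 h) positive control; elacridar (5 μM) present for CEM staining.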

HepG2 [12] = assay: Inhibition of AKT phosphorylation at Ser473 residue in human HepG2 cells at 5 uM measured after 24 hrs by Western blot analysis; assay type: cell-based
Procedure, shortened: (§4)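 HepG2, 0.5 × 10^6 per well, adhered overnight, then DMSO or 5 μM compound; RIPA lysates immunoblotted by SDS-PAGE/PVDF with chemiluminescent detection.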

HepG2 [13] = assay: Induction of apoptosis in human HepG2 cells assessed as increase in PARP cleavage at 5 uM measured after 24 hrs by Western blot analysis; assay type: functional, cell-based; procedure, shortened: as §4
HepG2 [14] = assay: Induction of apoptosis in human HepG2 cells assessed as reduction in Bcl-xl expression at 5 uM measured after 24 hrs by Western blot analysis; assay type: functional, cell-based; procedure, shortened: as §4
HepG2 [15] = assay: Induction of apoptosis in human HepG2 cells assessed as reduction in Mcl-1 expression at 5 uM measured after 24 hrs by Western blot analysis; assay type: functional, cell-based; procedure, shortened: as §4
HepG2 [16] = assay: Induction of mitochondrial membrane disruption in human HepG2 cells at 5 uM measured after 24 hrs by JC-1 dye based flow cytometric analysis; assay type: functional, cell-based; procedure, shortened: as §3
CCRF-CEM [17] = assay: Induction of apoptosis in vincristine-resistant human CEM cells assessed as increase in PARP cleavage at 5 uM measured after 24 hrs by Western blot analysis; assay type: functional, cell-based; procedure, shortened: as §2

Structure (SMILES) | Activity (HepaRG [1]) | Activity (HepaRG [2]) | IC50 (CCRF-CEM [3]) [µM] | Activity (HepG2 [4]) | inhibition (CEM [5]) | Activity (CCRF-CEM [6]) | inhibition (CEM [7]) | Activity (CEM [8]) | Activity (CCRF-CEM [9]) | Activity (CCRF-CEM [10]) | Activity (CCRF-CEM [11]) | inhibition (HepG2 [12]) | Activity (HepG2 [13]) | Activity (HepG2 [14]) | Activity (HepG2 [15]) | Activity (HepG2 [16]) | Activity (CCRF-CEM [17])
COc1cc2c3cc1Oc1c(OC)c(OC)cc4c1C(Cc1ccc(Cl)c(c1)Oc1ccc(cc1)CC3N(C)CC2)N(C)CC4 (mixture of isomers) | Toxic | Toxic | 4.8 | – | – | – | – | – | – | – | – | – | – | – | – | – | –
COc1cc2c3cc1Oc1c(OC)c(OC)cc4c1C(Cc1cc(cs1)Oc1ccc(cc1)CC3N(C)CC2)N(C)CC4 (racemic; form 1) | – | – | – | Active | Active | inactive | Active | inactive | inactive | inactive | Active | Active | inactive | Active | Active | inactive | –
COc1cc2c3cc1Oc1c(OC)c(OC)cc4c1C(Cc1ccc(OC(F)(F)F)c(c1)Oc1ccc(cc1)CC3N(C)CC2)N(C)CC4 (racemic; form 2) | – | – | – | Active | Active | inactive | Active | inactive | inactive | inactive | Active | Active | inactive | – | – | inactive | Active
